Assay outcomes deposited in PubChem by Sanford-Burnham Center for Chemical Genomics.
Most compounds without a hit are left out; they make up all but 1.7% or so of the library.
SUMO1 PPI mod = modulators of SUMO1 protein-protein interactions, primary screen, biochemical, uHTS; Small ubiquitin-related modifier 1 (Homo sapiens), P63165; SUMO1 binding to a labelled peptide, TR-FRET, 1 h; inhibition, % at 20 µM; 360,000 tested, 0.33% active; AID 602429, 2012; in the data active = inhibition above about 37%
STEP block = STEP phosphatase inhibitors, primary screen, biochemical, fluorescence intensity, uHTS | 360,000 tested, 0.25% active | inhibition, % at 20 µM | recombinant STEP, OMFP fluorogenic substrate | Tyrosine-protein phosphatase non-receptor type 5 (Homo sapiens), P54829 | AID 588621, 2011;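 active = inhibition at 20 µM, scaled per plate between control wells, above about 37%, limit read from the data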
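material = STEP tyrosine phosphatase | reagent = fluorogenic phosphatase substrate OMFP at 25 µM final | doses = single compound dose of 20 µM, 1% DMSO final | schedule = 20 min reaction, room temperature, in the dark | measured by = fluorescence, 480/540 nm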
LMPTP inh = LMPTP phosphatase inhibitors, primary screen, biochemical, fluorescence intensity, uHTS | AID 651560, 2012 | inhibition, % at 20 µM | recombinant LMPTP-A, OMFP fluorogenic substrate | 360,000 tested, 0.22% active | Low molecular weight phosphotyrosine protein phosphatase (Homo sapiens), P24666;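 active = compounds that cut the enzyme signal by at least half of the control window in the single-dose screen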
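Buffer or medium: Bis-Tris pH 6.0, DTT, detergent; Assay system: LMPTP-A enzyme; Quantity: 0.625 nM enzyme; Detection: endpoint fluorescence intensity; Times: 50 min dark incubation at room temperature; Controls: substrate-only low control, DMSO enzyme-plus-substrate high control; Doses: single 20 µM dose; Read-out: percent inhibition versus substrate-only and uninhibited controls; Reagent: 400 µM OMFP.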
DNMT1 inh = human DNMT1 methyltransferase inhibitors, primary screen, biochemical, molecular beacon, fluorescence, HinP1I cleavage, uHTS; DNA (cytosine-5)-methyltransferase 1 (Homo sapiens), P26358; 360,000 tested, 0.83% active; inhibition (reported as % activation of signal), % at 10 µM; in the data active = inhibition above about 50%
Scp-1 inhibitor = Scp-1 phosphatase inhibitors, primary screen, biochemical, colorimetric, uHTS. inhibition, % at 20 µM. Carboxy-terminal domain RNA polymerase II polypeptide A small phosphatase 1 (Homo …. Recombinant Scp1, phosphopeptide, malachite green phosphate absorbance. 340,000 tested, 0.88% active;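 active = inhibition above about 50% at 20 µM, limit read from the data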
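System: SCP-1 catalytic domain; Reagent: Phospho 17-mer peptide substrate; Doses: one concentration, 20 µM, with 1.0% DMSO; Incubation: 45 min room-temperature reaction, 5 min colour, 30 min stabiliser; Signal: Phosphate-binding colour reagent, absorbance read at 630 nm.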
Scp-1 conf = Scp-1 phosphatase inhibitors, retest, confirmation, biochemical, colorimetric, single concentration. inhibition, % at 20 µM. shares compounds with Scp-1 inhibitor. 2,500 tested, 61% active. recombinant SCP-1 catalytic domain, phosphate release, malachite green absorbance. AID 540281, 2011
Scp-1 MG ctr = colorimetric readout interference by compounds, confirmation, artefact control for Scp-1 inhibitor project, biochemical, single concentration. apparent inhibition (interference), % at 20 µM. shares compounds with Scp-1 inhibitor. Colorimetric interference counterscreen, malachite green absorbance 630 nm. 2,500 tested, under 10 active;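 also: compounds added after enzyme reaction finished so only phosphate colour detection is probed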
Scp1 DSF = Scp-1 binding by thermal shift, confirmation, orthogonal assay for Scp-1 inhibitor project, biophysical, differential scanning fluorimetry | shares compounds with Scp-1 inhibitor | Recombinant SCP1, Sypro Orange thermal shift Tm | thermal shift relative to vanadate control, % at 40 µM | 1,500 tested, 25% active;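 active = substances whose mean melting-temperature shift, as a percentage of the reference inhibitor's shift, reaches about 5.3%, limit read from the data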
DNMT1 interf DR = spectral interference with molecular beacon fluorescence, dose response, artefact control for DNMT1 inhibitor project, biochemical, fluorescent molecular beacon; shares compounds with DNMT1 inh; spectral interference counter-screen; IC50, µM; 200 tested, under 10 active; call rule not given here
DNMT1 inh conf = DNMT1 methyltransferase inhibitor retest, confirmation, biochemical, molecular beacon, fluorescence, single concentration | shares compounds with DNMT1 inh | DNMT1 molecular beacon HinP1I cleavage | inhibition, % at 10 µM | 2,300 tested, 8% active;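 active = average inhibition of at least 30% in the single-concentration confirmation test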
Beacon interf = shows spectral interference in the DNMT1 beacon assay; shares compounds with DNMT1 inh; DNMT1 molecular beacon spectral interference counterscreen, fluorescence 485/520; activation (fluorescence interference), % at 10 µM; 2,300 tested, 1% active; AID 602387;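 active = activation of at least 30% at 10 µM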;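 also: DNMT1 catalytic domain with a HinP1I cleavage step and a FAM/dabcyl DNA beacon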
A number is an active result; n = inactive; x = no result shown.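 The calls were made as follows, unless noted: active = inhibition of at least 30% at 20 µM; inactive = the rest.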

SMILES	SUMO1 PPI mod	STEP block	LMPTP inh	DNMT1 inh	Scp-1 inhibitor	Scp-1 conf	Scp-1 MG ctr	Scp1 DSF	DNMT1 inh conf	Beacon interf	others
O=C(N/N=C/c1ccc([N+](=O)[O-])o1)c1cn2ccc3ccccc3c2n1	n	n	n	55	80	n	n	x	n	n
O=C(CN1C(=O)NC2(CCCC2)C1=O)Nc1cccc(C(F)(F)F)c1	n	n	n	n	n	x	x	x	x	x
COc1ccc(/C=C/C(=O)N2CCN(S(=O)(=O)c3ccccc3Br)CC2)cc1OC	n	n	n	n	n	x	x	x	x	x
O=C(C1=C(O)C(=O)N(Cc2ccco2)C1c1cccc(O)c1)c1ccco1 (centres undefined)	n	n	n	81	n	x	x	x	n	n
Cc1cc(=O)oc2cc(NC(=S)NCc3ccccn3)ccc12	n	n	n	n	n	x	x	x	x	x
CC1(C(=O)NS(=O)(=O)c2ccc(Cl)cc2)CCN1C(=O)Cc1cccs1 (centres undefined)	n	n	n	n	x	x	x	x	x	x
O=C(CC[C@H]1O[C@@H](n2ccc(=O)[nH]c2=O)[C@H](O)[C@@H]1O)N1CCN(c2ccccn2)CC1	n	n	n	n	x	x	x	x	x	x
O=[N+]([O-])c1ccc(/C=N/Nc2nc3ccccc3o2)cc1	n	n	n	56	50	56	n	n	n	n
Cc1ccc(CNC(=O)CCS(=O)(=O)c2ccc(Br)cc2)cc1	n	n	n	89	84	76	n	n	n	n
C=CCOC(=O)Nc1nc(CCNC(=O)OC(C)(C)C)c(C(=O)OC)s1	n	x	n	x	x	x	x	x	x	x
Cc1ccccc1NC(=O)CN1C(=O)S/C(=C\c2cccn2-c2cccc(C(=O)O)c2)C1=O	n	n	n	66.3	84.2	74.2	n	17.3	n	n
Cc1ccc(-c2cc(C(=O)NCc3ccco3)c3ccccc3n2)o1	n	n	n	92	77	71	n	n	n	n
CCc1nc2oc3ccccc3c(=O)c2c(=O)n1-c1ccc(C)cc1	n	n	n	78	65	56	n	n	n	n
O=C(O)c1cccc(-n2cccc2/C=C2/NC(=O)N(Cc3ccccc3F)C2=O)c1	n	n	n	80.7	51.8	75.2	n	n	n	n
Cc1cccc(N2NC(=O)/C(=C/c3ccc(-c4ccc(Cl)c(C(=O)O)c4)o3)C2=O)c1	n	n	n	84	71	56	n	12	n	n
CC(=O)N1CCc2cc(NC(=O)C3(C)CCN3Cc3ccccc3Cl)ccc21 (centres undefined)	n	n	n	n	x	x	x	x	x	x
Cc1cc(N)n(-c2ccc(C)c(C)c2)n1	n	n	n	n	n	x	x	x	x	x
Cc1csc(NC(=O)c2cc(-c3ccco3)nc3ccccc23)n1	n	n	n	96	70	53	n	11	n	n
